Experimental data: ChEMBL document CHEMBL1124344, “5-Piperazinylalkyl-2(3H)-oxazolones with neuroleptic activity” (J Med Chem, 1989)

Assays:
[1] = tested on: Mus musculus; assay: Suppression of aggressive behavior, after 5 hour of peroral administration in mouse at a dose of 10 mg/kg; format: functional; conditions: route oral
Method in brief: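 Male mice made aggressive by about 1 month of isolation in individual black cages plus weekly testosterone cyclopentylpropionate 250 mg/kg sc. Pairs preselected for aggressiveness shortly before oral dosing 1 or 5 h beforehand; attack on a nonisolated male within 15 min scored. ED50 is the dose suppressing aggression in 50% of animals.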

[2] = tested on: Mus musculus; assay: Contractile activity in skeletal muscles, after 5 hour of peroral administration in mouse at a dose of 40 mg/kg; format: functional; conditions: Muscle tissue, route oral
Method in brief: (§1)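 Male mice suspended by forepaws from a 1.8-mm wire stretched 15 cm above a plane. Trained normal mice touch the wire with a hind paw within 2 s (traction) and hang at least 1 min (suspension). Oral dosing 1 or 5 h before. ED50 is the dose making 50% of mice fall without traction and suspension.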

[3] = tested on: Mus musculus; assay: Antagonistic activity against amphetamine-induced hypermotility, after 1 hour of peroral administration in mouse; format: functional; conditions: po
Method in brief: (§2)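 Male mice in groups of five, fasted overnight, given oral drug in arabic gum suspension (10 mL/kg) 1 or 5 h ahead. Amphetamine 4 mg/kg ip given 30 min after drug. Ten minutes later locomotion is recorded for 15 min in a photocell actophotometer. ED50 is 50% reduction versus control hypermotility, by probit analysis. Parenthetical entries give the maximal dose and percent activity.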

[4] = tested on: Mus musculus; assay: Inhibitory activity against tremorine-induced tremors, after 5 hour of peroral administration in mouse; format: functional; conditions: po
[5] = tested on: Mus musculus; assay: Inhibition of spontaneous motor activity, after 5 hour of peroral administration in mouse; format: functional; conditions: po
Method in brief: (§3)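 Mice fasted overnight, then dosed orally with compound (weighed as base) suspended in arabic gum, 10 mL/kg, with vehicle controls; 1 h pretreatment for screening tests, 1 or 5 h for others. Groups of five; locomotor activity counted 10 min in photocell activity cage, at least two groups per dose. ED50 = dose giving 50% inhibition versus controls, by probit analysis.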

[6] = tested on: Mus musculus; assay: Anticonvulsant activity against pentylenetetrazole-induced convulsions, after 1 hour of peroral administration in mouse at a dose of 40 mg/kg; format: functional; conditions: route oral
Method in brief: (§4)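 Male mice dosed orally (arabic gum, 10 mL/kg) 1 or 5 h before challenge with tryptamine 100 mg/kg iv, pentylenetetrazol 110 mg/kg ip, or maximal electroshock. Protection means no bilateral forepaw clonic seizures and head twitches (tryptamine) or no tonic hind-limb extension (others). ED50 protects 50% of mice.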

[7] = species on record: Rattus norvegicus; assay: animal or person; conditions: po, read-out: Inhibition
[8] = tested on: Mus musculus; assay: Inhibitory activity against tremorine-induced salivation, after 1 hour of peroral administration in mouse; format: functional; conditions: po
Method in brief: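 Male mice fasted overnight, dosed orally with arabic gum suspension (10 mL/kg) 1 or 5 h before test, vehicle controls included. Tremorine 20 mg/kg ip given 1 h after compounds; central (tremor) and peripheral (salivation) parasympathetic signs recorded. ED50 = dose protecting 50% of animals, by probit analysis.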

[9] = tested on: Mus musculus; assay: Inhibition of spontaneous motor activity in mouse, by administering perorally; format: functional; conditions: po; method in brief: as §3
[10] = Lethal dose in mice (LD50) following i.p. dosing; format: toxicity, organism-based; conditions: mouse, in vivo, ip
Method in brief: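 Acute toxicity tested in mice by the intraperitoneal route. LD50 is the dose killing 50% of treated mice, computed by Finney probit analysis; values are approximate.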

[11] = tested on: Mus musculus; assay: Anticonvulsant activity against pentylenetetrazole-induced convulsions, after 5 hour of peroral administration in mouse at a dose of 40 mg/kg; format: functional; conditions: route oral; method in brief: as §4
[12] = tested on: Mus musculus; assay: Effect on skeletal muscle tone, after 1 hour of peroral administration in mouse; format: functional; conditions: Muscle tissue, po; method in brief: as §1
[13] = tested on: Rattus norvegicus; assay: Antagonistic activity against amphetamine-induced stereotypy, after 1 hour of peroral administration in rats at a dose of 20 mg/kg; conditions: po, read-out: Inhibition
[14] = tested on: Mus musculus; assay: Antagonistic activity against amphetamine-induced hypermotility, after 5 hour of peroral administration in mouse; format: functional; conditions: po; method in brief: as §2
[15] = tested on: Mus musculus; assay: Activity of inclined screen in mouse, after 1 hour of peroral administration in mouse; format: functional
Method in brief: (§5)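 Male mice placed for 1 h on a wire screen inclined 60°, just after oral dosing and 4 h later; ataxic or relaxed mice slide off. Fasted overnight, 10 per dose, vehicle controls. Compounds weighed as bases, suspended in arabic gum, 10 mL/kg orally; ED50 by Finney probit analysis.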

[16] = tested on: Mus musculus; assay: Potentiation against pentobarbital-induced sleeping, after 1 hour of peroral administration in mouse; format: functional; conditions: po
Method in brief: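 Female mice fasted overnight, dosed orally 1 or 5 h beforehand as arabic gum suspension, 10 mL/kg, with vehicle controls. Subhypnotic pentobarbital 10 mg/kg iv; 3 min later placed on back, effect scored as complete loss of righting reflex for at least 15 s. ED50 = dose producing this in 50% of mice, probit analysis.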

[17] = tested on: Mus musculus; assay: Anticonvulsant activity against tryptamine-induced convulsions, after 1 hour of peroral administration in mouse; format: functional; conditions: po
Method in brief: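 Compounds were dosed as bases suspended in arabic gum at 10 mL/kg orally, after an overnight fast, with vehicle controls. Protection meant no bilateral forepaw clonic seizures or head twitches (tryptamine), or no tonic hind-limb extension (the other two). ED50 is the dose protecting 50%, by probit analysis.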

[18] = tested on: Rattus norvegicus; assay: Antagonistic activity against amphetamine-induced stereotypy, after 5 hour of peroral administration in rats at a dose of 20 mg/kg; conditions: po, read-out: Inhibition
[19] = tested on: Rattus norvegicus; assay: Antagonistic activity against apomorphine-induced stereotypy, after 1 hour of peroral administration in rats at a dose of 80 mg/kg; conditions: po, read-out: Inhibition
[20] = tested on: Rattus norvegicus; assay: Inhibition against conditioned avoidance response, after 5 hour of peroral administration in rats at a dose of 20 mg/kg; conditions: po, read-out: Inhibition
[21] = tested on: Rattus norvegicus; assay: Inhibition against conditioned avoidance response, after 1 hour of peroral administration in rats; format: functional; conditions: po
Method in brief: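 Male rats were trained in a shuttle box to avoid grid-floor shock by crossing compartments during a warning period. Dosing was oral as a gum arabic suspension at 10 mL/kg after an overnight fast. Percent inhibition was computed against a pretraining test. ED50 is the dose giving 50% inhibition.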

[22] = tested on: Mus musculus; assay: Effect on skeletal muscle tone, after 5 hour of peroral administration in mouse; format: functional; conditions: Muscle tissue, po
Method in brief: (§6)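 Male mice were placed for 1 h on a 60° inclined wire screen just after dosing and 4 h later. In a second test, trained mice hung by the forepaws from a horizontal 1.8 mm wire 15 cm up; normal mice touch it with a hind paw within 2 s and stay ≥1 min. ED50 is the dose making 50% fall. Dosing was oral in gum arabic suspension at 10 mL/kg after an overnight fast.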

[23] = tested on: Mus musculus; assay: Contractile activity in skeletal muscles, after 1 hour of peroral administration in mouse; format: functional; conditions: Muscle tissue, po; method in brief: as §6
[24] = tested on: Mus musculus; assay: Anticonvulsant activity against electroshock-induced convulsions, after 1 hour of peroral administration in mouse at a dose of 26 mg/kg; format: functional; conditions: route oral; method in brief: as §4
[25] = tested on: Mus musculus; assay: Inhibitory activity against tremorine-induced tremors, after 1 hour of peroral administration in mouse; format: functional; conditions: po
Method in brief: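 Male mice given oral drug, then tremorine 20 mg/kg ip 1 h later; central tremor and peripheral salivation recorded. ED50 is the dose protecting 50% of animals from tremorine effects, by probit analysis.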

[26] = tested on: Rattus norvegicus; assay: Body weight gain, after 1 hour of peroral administration in rats; format: functional; conditions: po
Method in brief: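 Female rats (250–280 g), individually caged, on 22-h food deprivation with pellets 10–12 a.m.; weighed before and after eating. After 30–40 days training, oral drug given 1 h before the 2-h feeding. Weight gain expressed as percent of the two preceding control days; ED50 is the dose giving 50% reduction.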

[27] = tested on: Mus musculus; assay: Suppression of aggressive behavior, after 1 hour of peroral administration in mouse; format: functional; conditions: po
Method in brief: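 Male mice made aggressive by isolation in individual black cages for about 1 month plus weekly testosterone cyclopentylpropionate 250 mg/kg sc; pairs preselected for attack on a nonisolated male within 15 min. Oral dosing (arabic gum, 10 mL/kg) 1 or 5 h before test, overnight fast. ED50 = dose suppressing aggression in 50% of animals, probit analysis.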

[28] = tested on: Rattus norvegicus; assay: Antagonistic activity against apomorphine-induced stereotypy, after 5 hour of peroral administration in rats at a dose of 80 mg/kg; conditions: po, read-out: Inhibition
[29] = tested on: Mus musculus; assay: Activity of inclined screen in mouse, after 5 hour of peroral administration in mouse; format: functional; method in brief: as §5
[30] = tested on: Mus musculus; assay: Antagonistic activity against amphetamine-induced Hypermobility in mouse by administering perorally; format: functional; conditions: po; method in brief: as §2
[31] = tested on: Rattus norvegicus; assay: Activity to evoke catalepsy, after 1 hour of peroral administration in rats; format: functional; conditions: po
Method in brief: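 Rats fasted overnight and given oral doses in arabic gum suspension (10 mL/kg), 1 h before screening or 1 and 5 h before profile testing. Forelegs placed on a horizontal bar 7 cm high, three times at 5-min intervals. Immobility of at least 15 s counts as catalepsy. ED50 is the dose giving catalepsy in 50% of rats, by probit analysis. Parenthetical entries give the maximal dose and percent activity.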

[32] = tested on: Mus musculus; assay: Inhibition against apomorphine-induced climbing, after 1 hour of peroral administration in mouse; format: functional; conditions: po
Method in brief: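 Mice were dosed orally (gum arabic suspension, 10 mL/kg, fasted), then given apomorphine 1 mg/kg sc and placed in cylindrical cages with vertical metal bars. Climbing was scored 0 for four paws on the floor, 1 for forefeet on the wall, 2 for four paws on the wall. ED50 is the dose halving the control score.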

[33] = tested on: Rattus norvegicus; assay: Antagonistic activity against apomorphine-induced stereotypy in rats, by administering perorally at a dose of 80 mg/kg; conditions: po, read-out: Inhibition
[34] = tested on: Mus musculus; assay: Anticonvulsant activity against tryptamine-induced convulsions, after 5 hour of peroral administration in mouse at a dose of 40 mg/kg; format: functional; conditions: route oral; method in brief: as §4
[35] = tested on: Mus musculus; assay: Inhibition of spontaneous motor activity, after 1 hour of peroral administration in mouse; format: functional; conditions: po; method in brief: as §3

CN1CCN(C2=Nc3cc(Cl)ccc3Nc3ccccc32)CC1 [CLOZAPINE]
inhibition in vivo at 10 mg/kg [1]: 0% | inhibition in vivo at 40 mg/kg [2]: 10% | ED50 [3]: 4.5 mg/kg | ED50 [4]: 30 mg/kg | ED50 [5]: 23 mg/kg | inhibition in vivo at 40 mg/kg [6]: 0% | inhibition in vivo at 26 mg/kg [7]: 37% | ED50 [8]: 6.9 mg/kg | ED50 [9]: 4.2 mg/kg | LD50 [10]: 100 mg/kg | inhibition in vivo at 40 mg/kg [11]: 0% | ED50 [12]: 9.2 mg/kg | inhibition in vivo at 20 mg/kg [13]: 20% | ED50 [14]: 20.1 mg/kg | ED50 [15]: 9.3 mg/kg | ED50 [16]: 6.6 mg/kg | ED50 [17]: 10.3 mg/kg | inhibition in vivo at 20 mg/kg [18]: 0% | inhibition in vivo at 80 mg/kg [19]: 30% | inhibition in vivo at 20 mg/kg [20]: 0% | ED50 [21]: 8.6 mg/kg | ED50 [22]: 30 mg/kg | ED50 [23]: 40 mg/kg | inhibition in vivo at 26 mg/kg [24]: 37% | ED50 [25]: 30 mg/kg | ED50 [26]: 8 mg/kg | ED50 [27]: 3.5 mg/kg | inhibition in vivo at 80 mg/kg [28]: 0% | ED50 [29]: 18.8 mg/kg | ED50 [30]: 4.5 mg/kg | ED50 [31]: 34 mg/kg | ED50 [32]: 12 mg/kg | inhibition in vivo at 80 mg/kg [33]: 30% | inhibition in vivo at 40 mg/kg [34]: 0% | ED50 [35]: 4.2 mg/kg
